Reference: ChEMBL document CHEMBL3421541, “Benzaldehyde Schiff bases regulation to the metabolism, hemolysis, and virulence genes expression in vitro and their structure-microbicidal activity relationship” (2015)
Converted amounts (≈) assume the structure as drawn. The source made the active and inactive calls.

Key:
[1] = system: Escherichia coli; test: Antibacterial activity against Escherichia coli assessed as growth inhibition at 100 umol/L after 8 hrs by ELISA plate reader analysis relative to control; format: functional; conditions: read-out: GI
Summary of the method: (§1)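 Bacteria were seeded at 1×10^5 CFU/mL in LB, and compound was added to 100 µmol/L final. Compounds came from DMSO stock, with DMSO ≤1% (v/v) final. Cultures were shaken at 37 °C for 8 h and read at OD450. Inhibition % = (OD vehicle control − OD sample)/OD vehicle control × 100. Values are the mean of three independent experiments.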

[2] = system: Staphylococcus aureus; test: Antibacterial activity against Staphylococcus aureus assessed as growth inhibition at 100 umol/L after 8 hrs by ELISA plate reader analysis relative to control; format: functional; conditions: read-out: GI; summary of the method: as §1
[3] = system: Staphylococcus aureus; test: Antibacterial activity against Staphylococcus aureus assessed as lowest concentration required to reduce growth by 1% after 8 hrs by ELISA plate reader analysis relative to control; format: functional
Summary of the method: (§2)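 MBC was found by broth microdilution. Inocula of 1×10^5 CFU/mL in LB were shaken at 37 °C with a series of compound concentrations, then read at OD450. MBC was defined as the lowest concentration reducing growth by 1% versus the inoculum control. Three independent experiments were run.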

[4] = system: Staphylococcus aureus; test: Downregulation of hla gene expression in Staphylococcus aureus at 50 umol/L after 8 hrs by real-time RT-PCR analysis relative to control; format: functional, organism-based
Summary of the method: (§3)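 S. aureus ATCC 25923 at 2×10^7 CFU/mL in LB was exposed to 50 µmol/L compound, or LB alone, for 8 h at 37 °C. Total RNA was analysed by TaqMan real-time RT-PCR or semi-quantitative RT-PCR, normalised to gyrB. Fold change is versus time-matched medium-only cultures, with data pooled from three experiments.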

[5] = system: Staphylococcus aureus; test: Downregulation of hla gene expression in Staphylococcus aureus at 50 umol/L after 8 hrs by semi-quantitative RT-PCR analysis relative to control; format: functional, organism-based; summary of the method: as §3
[6] = system: Staphylococcus aureus; test: Upregulation of sbi gene expression in Staphylococcus aureus at 50 umol/L after 8 hrs by real-time RT-PCR analysis relative to control; format: functional, organism-based; summary of the method: as §3
[7] = system: Staphylococcus aureus; test: Upregulation of sbi gene expression in Staphylococcus aureus at 50 umol/L after 8 hrs by semi-quantitative RT-PCR analysis relative to control; format: functional, organism-based; summary of the method: as §3
[8] = system: Staphylococcus aureus; test: Downregulation of mecA gene expression in Staphylococcus aureus at 50 umol/L after 8 hrs by real-time RT-PCR analysis relative to control; format: functional; summary of the method: as §3
[9] = system: Staphylococcus aureus; test: Downregulation of mecA gene expression in Staphylococcus aureus at 50 umol/L after 8 hrs by semi-quantitative RT-PCR analysis relative to control; format: functional; summary of the method: as §3
[10] = system: Staphylococcus aureus; test: Downregulation of saeR gene expression in Staphylococcus aureus at 50 umol/L after 8 hrs by real-time RT-PCR analysis relative to control; format: functional, organism-based; summary of the method: as §3
[11] = system: Staphylococcus aureus; test: Downregulation of saeR gene expression in Staphylococcus aureus at 50 umol/L after 8 hrs by semi-quantitative RT-PCR analysis relative to control; format: functional, organism-based; summary of the method: as §3
[12] = system: Escherichia coli; test: Antibacterial activity against Escherichia coli assessed as lowest concentration required to reduce growth by 1% after 8 hrs by ELISA plate reader analysis relative to control; format: functional; summary of the method: as §2
[13] = system: Bacillus subtilis; test: Antibacterial activity against Bacillus subtilis assessed as growth inhibition at 100 umol/L after 8 hrs by ELISA plate reader analysis relative to control; format: functional; conditions: read-out: GI; summary of the method: as §1
[14] = system: Escherichia coli; test: Downregulation of cysB gene expression in Escherichia coli at 50 umol/L after 8 hrs by real-time RT-PCR analysis relative to control; format: functional, organism-based
Summary of the method: (§4)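 E. coli at 2×10^7 CFU/mL in LB was exposed to 50 µmol/L compound, or LB alone, for 8 h at 37 °C. Total RNA was then analysed by TaqMan real-time RT-PCR or semi-quantitative RT-PCR. Transcripts were normalised to gapA. Fold change is relative to time-matched medium-only cultures.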

[15] = system: Escherichia coli; test: Downregulation of cysB gene expression in Escherichia coli at 50 umol/L after 8 hrs by semi-quantitative RT-PCR analysis relative to control; format: functional, organism-based; summary of the method: as §4
[16] = system: Escherichia coli; test: Downregulation of tsh gene expression in Escherichia coli at 50 umol/L after 8 hrs by real-time RT-PCR analysis relative to control; format: functional, organism-based; summary of the method: as §4
[17] = system: Escherichia coli; test: Downregulation of IroD gene expression in Escherichia coli at 50 umol/L after 8 hrs by real-time RT-PCR analysis relative to control; format: functional, organism-based; summary of the method: as §4
[18] = system: Escherichia coli; test: Downregulation of tsh gene expression in Escherichia coli at 50 umol/L after 8 hrs by semi-quantitative RT-PCR analysis relative to control; format: functional, organism-based; summary of the method: as §4
[19] = system: Escherichia coli; test: Downregulation of IroD gene expression in Escherichia coli at 50 umol/L after 8 hrs by semi-quantitative RT-PCR analysis relative to control; format: functional, organism-based; summary of the method: as §4
[20] = system: Staphylococcus aureus; test: Upregulation of hla gene expression in Staphylococcus aureus at 50 umol/L after 8 hrs by real-time RT-PCR analysis relative to control; format: functional, organism-based; summary of the method: as §3
[21] = system: Staphylococcus aureus; test: Upregulation of hla gene expression in Staphylococcus aureus at 50 umol/L after 8 hrs by semi-quantitative RT-PCR analysis relative to control; format: functional, organism-based; summary of the method: as §3
[22] = system: Bacillus subtilis; test: Antibacterial activity against Bacillus subtilis assessed as lowest concentration required to reduce growth by 1% after 8 hrs by ELISA plate reader analysis relative to control; format: functional; summary of the method: as §2
[23] = system: Bacillus subtilis; test: Downregulation of yqhC gene expression in Bacillus subtilis at 50 umol/L after 8 hrs by real-time RT-PCR analysis relative to control; format: functional, organism-based
Summary of the method: as §3, with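 “B. subtilis” for “S. aureus”, “6051” for “25923”, “16sRNA.” for “gyrB.”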

[24] = system: Bacillus subtilis; test: Downregulation of yqhC gene expression in Bacillus subtilis at 50 umol/L after 8 hrs by semi-quantitative RT-PCR analysis relative to control; format: functional, organism-based
Summary of the method: as §3, with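 “B. subtilis” for “S. aureus”, “6051” for “25923”, “16sRNA.” for “gyrB.”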

[25] = system: Bacillus subtilis; test: Downregulation of yhdP gene expression in Bacillus subtilis at 50 umol/L after 8 hrs by real-time RT-PCR analysis relative to control; format: functional, organism-based
Summary of the method: as §3, with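 “B. subtilis” for “S. aureus”, “6051” for “25923”, “16sRNA.” for “gyrB.”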

[26] = system: Bacillus subtilis; test: Downregulation of yhdP gene expression in Bacillus subtilis at 50 umol/L after 8 hrs by semi-quantitative RT-PCR analysis relative to control; format: functional, organism-based
Summary of the method: as §3, with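 “B. subtilis” for “S. aureus”, “6051” for “25923”, “16sRNA.” for “gyrB.”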

[27] = system: Bacillus subtilis; test: Downregulation of yhdT gene expression in Bacillus subtilis at 50 umol/L after 8 hrs by real-time RT-PCR analysis relative to control; format: functional, organism-based
Summary of the method: as §3, with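 “B. subtilis” for “S. aureus”, “6051” for “25923”, “16sRNA.” for “gyrB.”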

[28] = system: Bacillus subtilis; test: Downregulation of yhdT gene expression in Bacillus subtilis at 50 umol/L after 8 hrs by semi-quantitative RT-PCR analysis relative to control; format: functional, organism-based
Summary of the method: as §3, with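 “B. subtilis” for “S. aureus”, “6051” for “25923”, “16sRNA.” for “gyrB.”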

[29] = system: Bacillus subtilis; test: Downregulation of yqhB gene expression in Bacillus subtilis at 50 umol/L after 8 hrs by real-time RT-PCR analysis relative to control; format: functional, organism-based
Summary of the method: as §3, with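 “B. subtilis” for “S. aureus”, “6051” for “25923”, “16sRNA.” for “gyrB.”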

[30] = system: Bacillus subtilis; test: Downregulation of yqhB gene expression in Bacillus subtilis at 50 umol/L after 8 hrs by semi-quantitative RT-PCR analysis relative to control; format: functional, organism-based
Summary of the method: as §3, with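 “B. subtilis” for “S. aureus”, “6051” for “25923”, “16sRNA.” for “gyrB.”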

[31] = system: Bacillus subtilis; test: Downregulation of yugS gene expression in Bacillus subtilis at 50 umol/L after 8 hrs by real-time RT-PCR analysis relative to control; format: functional, organism-based
Summary of the method: as §3, with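 “B. subtilis” for “S. aureus”, “6051” for “25923”, “16sRNA.” for “gyrB.”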

[32] = system: Bacillus subtilis; test: Downregulation of yugS gene expression in Bacillus subtilis at 50 umol/L after 8 hrs by semi-quantitative RT-PCR analysis relative to control; format: functional, organism-based
Summary of the method: as §3, with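 “B. subtilis” for “S. aureus”, “6051” for “25923”, “16sRNA.” for “gyrB.”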

Compound: COc1ccc(CC(=O)N/N=C/c2cc([N+](=O)[O-])ccc2O)cc1
- inhibition of growth at 100 µM [1]: 5.57%

Compound: CC(C)(C)c1cc(/C=N/NC(=O)c2ccccc2O)c(O)c(C(C)(C)C)c1
- inhibition of growth at 100 µM [1]: 13.9%
- inhibition of growth at 100 µM [2]: 70.9%
- MBC [3]: 19 µM (≈ 7 µg/mL)
- Activity [4]: Active
- Activity [5]: Active
- Activity [6]: Active
- Activity [7]: Active
- fold change (FC) [8]: 2
- fold change (FC) [9]: 2
- Activity [10]: Active
- Activity [11]: Active

Compound: CC1(C)S[C@@H]2[C@H](NC(=O)[C@H](N)c3ccccc3)C(=O)N2[C@H]1C(=O)O [AMPICILLIN]
- inhibition of growth at 100 µM [1]: 99.3%
- MBC [12]: 1.8 µM (≈ 0.629 µg/mL)

Compound: O=C(N/N=C/c1ccccc1O)c1ccccc1O
- inhibition of growth at 100 µM [1]: 11.8%

Compound: O=C(O)[C@H](Cc1ccc(O)cc1)/N=C/c1ccccc1O
- inhibition of growth at 100 µM [1]: 96%
- inhibition of growth at 100 µM [13]: 4.38%
- MBC [12]: 1.6 µM (≈ 0.456 µg/mL)
- Activity [14]: Active
- Activity [15]: Active
- Activity [16]: Active
- Activity [17]: Active
- Activity [18]: Active
- Activity [19]: Active

Compound: CC(C)(C)c1cc(/C=N/NC(=O)c2ccncc2)c(O)c(C(C)(C)C)c1
- inhibition of growth at 100 µM [1]: 13.4%
- inhibition of growth at 100 µM [2]: 95.5%
- MBC [3]: 3.1 µM (≈ 1.1 µg/mL)
- Activity [20]: Active
- Activity [21]: Active
- fold change (FC) [8]: 2
- fold change (FC) [9]: 2
- Activity [10]: Active
- Activity [11]: Active

Compound: CN[C@@H]1[C@H](O[C@H]2[C@H](O[C@H]3[C@H](O)[C@@H](O)[C@H](N=C(N)N)[C@@H](O)[C@@H]3N=C(N)N)O[C@@H](C)[C@]2(O)C=O)O[C@@H](CO)[C@H](O)[C@H]1O [STREPTOMYCIN]
- inhibition of growth at 100 µM [13]: 94.1%
- inhibition of growth at 100 µM [2]: 97%
- MBC [22]: 2.1 µM (≈ 1.22 µg/mL)
- MBC [3]: 1.3 µM (≈ 0.756 µg/mL)

Compound: COc1ccc(CC(=O)N/N=C/c2cc(Br)ccc2O)cc1
- inhibition of growth at 100 µM [13]: 1.01%

Compound: O=C(COc1ccc(Cl)cc1)N/N=C/c1cc(Cl)ccc1O
- inhibition of growth at 100 µM [1]: 3.08%
- inhibition of growth at 100 µM [13]: 83.2%
- MBC [22]: 10.8 µM (≈ 3.66 µg/mL)
- Activity [23]: Active
- Activity [24]: Active
- Activity [25]: Active
- Activity [26]: Active
- Activity [27]: Active
- Activity [28]: Active
- Activity [29]: Active
- Activity [30]: Active
- Activity [31]: Active
- Activity [32]: Active

Compound: O=C(N/N=C/c1ccccc1O)c1ccncc1 [SALINAZID]
- inhibition of growth at 100 µM [1]: 6.81%
